From ChEMBL document CHEMBL2407075, “Sulphonamido-quinoxalines: search for anticancer agent” (Eur J Med Chem, 2013)

Key:
Type in all cases: functional
MOLT-4 [1] = assay: Growth inhibition of human MOLT4 cells assessed as cell growth at 10^-7 M after 48 hrs by sulforhodamine B assay; details: MOLT-4, 48 h, read-out: Activity
HL-60(TB) = assay: Growth inhibition of human HL-60(TB) cells assessed as cell growth at 10^-7 M after 48 hrs by sulforhodamine B assay; details: HL-60, 48 h, read-out: Activity
Method in brief: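 HL-60(TB) suspension cells were treated 48 h at 37 °C within the five-dose series (0.01–100 µM), fixed with 16% final TCA and SRB-stained, read at 515 nm. Percentage growth at each concentration = (Ti−Tz)/(C−Tz)×100, or (Ti−Tz)/Tz×100 when Ti<Tz, with time-zero (Tz) and untreated control (C) plates.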

[2] = Growth inhibition of human NCI-ADR-RES cells after 48 hrs by sulforhodamine B assay; details: for CC50: read-out: LC50 (the source's name)
Method in brief: (§1)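 Adherent cells in RPMI 1640 with 5% FBS and 2 mM L-glutamine were plated at 5000–40,000 cells/well and grown 24 h. Five concentrations (0.01–100 µM, DMSO stock) were added for 48 h at 37 °C. Cells were fixed with cold TCA (10% final) and stained with SRB, read at 515 nm. GI50 came from log concentration–growth curves against time-zero and control plates.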

[3] = Growth inhibition of human NCI-ADR-RES cells assessed as cell growth at 10^-7 M after 48 hrs by sulforhodamine B assay; details: read-out: Activity
OVCAR-8 = assay: Growth inhibition of human OVCAR8 cells after 48 hrs by sulforhodamine B assay; details: OVCAR-8, 48 h; for CC50: read-out: LC50 (the source's name)
Method in brief: (§2)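 Five-dose NCI 60 screen at 0.01, 0.1, 1, 10 and 100 µM, 48 h exposure after 24 h preincubation, in RPMI 1640 with 5% FBS and 2 mM glutamine. Fixed with TCA (10% final for adherent cells, 16% for suspension cells), stained with SRB, A515 read. Percent growth uses time-zero (Tz), control and treated plates. GI50, TGI and LC50 are read from the dose-response curves.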

RXF 393 = assay: Growth inhibition of human RXF393 cells assessed as cell growth at 10^-8 M after 48 hrs by sulforhodamine B assay; details: RXF 393, 48 h, read-out: Activity
SW-620 [4] = assay: Growth inhibition of human SW620 cells assessed as cell growth at 10^-6 M after 48 hrs by sulforhodamine B assay; details: SW-620, 48 h, read-out: Activity
SR = assay: Growth inhibition of human SR cells after 48 hrs by sulforhodamine B assay; details: for CC50: read-out: LC50 (the source's name)
Method in brief: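 Leukemia suspension cells in RPMI 1640 with 5% FBS and 2 mM L-glutamine were plated at 5000–40,000 cells/well and grown 24 h. Five concentrations (0.01–100 µM) were given for 48 h at 37 °C. Settled cells were fixed with 80% TCA (16% final) and SRB-stained, read at 515 nm. GI50 came from dose–response curves against time-zero and control plates.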

[5] = Growth inhibition of human Hs 578T cells assessed as cell growth at 10^-4 M after 48 hrs by sulforhodamine B assay; details: read-out: Activity
Method in brief: (§3)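 Five-dose screen at NCI. Cells in RPMI 1640 with 5% FBS and 2 mM L-glutamine, seeded at 5000–40,000 cells/well and grown 24 h at 37 °C, 5% CO2 before dosing, with time-zero plates TCA-fixed. Drug diluted from DMSO stock to 0.01, 0.1, 1, 10 and 100 µM final, 48 h. Cells fixed with cold TCA (10% final), stained with 0.4% SRB and read at 515 nm. Percent growth from Tz, control and test absorbances; GI50, TGI and LC50 from dose-response curves.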

SW-620 [6] = assay: Growth inhibition of human SW620 cells after 48 hrs by sulforhodamine B assay; details: SW-620, 48 h; for CC50: read-out: LC50 (the source's name); method in brief: as §1
RPMI-8226 = assay: Growth inhibition of human RPMI8226 cells assessed as cell growth at 10^-7 M after 48 hrs by sulforhodamine B assay; details: RPMI-8226, 48 h, read-out: Activity
NCI-H226 = assay: Growth inhibition of human NCI-H226 cells assessed as cell growth at 10^-7 M after 48 hrs by sulforhodamine B assay; details: NCI-H226, 48 h, read-out: Activity
COLO 205 = assay: Growth inhibition of human COLO205 cells assessed as cell growth at 10^-8 M after 48 hrs by sulforhodamine B assay; details: COLO 205, 48 h, read-out: Activity
Method in brief: (§4)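 Five-dose NCI-60 run (0.01, 0.1, 1, 10 and 100 µM, as 10-fold dilutions from a DMSO stock made at 400× the top final level). Cells were grown in RPMI 1640 with 5% FBS and 2 mM glutamine and plated for 24 h. They were then exposed for 48 h at 37 °C and 5% CO2. TCA fixation was followed by SRB staining with A515 read-out. Percent growth was taken relative to time-zero and control plates.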

A549 = assay: Growth inhibition of human A549/ATCC cells after 48 hrs by sulforhodamine B assay; details: A549, 48 h; for CC50: read-out: LC50 (the source's name); method in brief: as §1
MDA-MB-231 = assay: Growth inhibition of human MDA-MB-231 cells assessed as cell growth at 10^-6 M after 48 hrs by sulforhodamine B assay; details: MDA-MB-231, 48 h, read-out: Activity
K562 = assay: Growth inhibition of human K562 cells assessed as cell growth at 10^-8 M after 48 hrs by sulforhodamine B assay; details: K562, 48 h, read-out: Activity
TK-10 = assay: Growth inhibition of human TK10 cells after 48 hrs by sulforhodamine B assay; details: TK-10, 48 h; for CC50: read-out: LC50 (the source's name); method in brief: as §1
T47D = assay: Growth inhibition of human T47D cells after 48 hrs by sulforhodamine B assay; details: for CC50: read-out: LC50 (the source's name); method in brief: as §2
MCF7 = assay: Growth inhibition of human MCF7 cells assessed as cell growth at 10^-4 M after 48 hrs by sulforhodamine B assay; details: MCF7, 48 h, read-out: Activity
SK-MEL-28 = assay: Growth inhibition of human SK-MEL-28 cells assessed as cell growth at 10^-5 M after 48 hrs by sulforhodamine B assay; details: SK-MEL-28, 48 h, read-out: Activity
ACHN = assay: Growth inhibition of human ACHN cells assessed as cell growth at 10^-6 M after 48 hrs by sulforhodamine B assay; details: read-out: Activity; method in brief: as §4
HOP-92 = assay: Growth inhibition of human HOP92 cells assessed as cell growth at 10^-6 M after 48 hrs by sulforhodamine B assay; details: HOP-92, 48 h, read-out: Activity; method in brief: as §3
Malme-3M = assay: Growth inhibition of human MALME-3M cells assessed as cell growth at 10^-8 M after 48 hrs by sulforhodamine B assay; details: read-out: Activity
SNB-19 = assay: Growth inhibition of human SNB19 cells after 48 hrs by sulforhodamine B assay; details: SNB-19, 48 h; for CC50: read-out: LC50 (the source's name); method in brief: as §1
MOLT-4 [7] = assay: Growth inhibition of human MOLT4 cells assessed as cell growth at 10^-8 M after 48 hrs by sulforhodamine B assay; details: MOLT-4, 48 h, read-out: Activity

| SMILES | growth at 0.1 µM (MOLT-4 [1]) [%] | growth at 0.1 µM (HL-60(TB)) [%] | CC50 [2] [µM] | growth at 0.1 µM [3] [%] | TGI (OVCAR-8) [µM] | CC50 (OVCAR-8) [µM] | growth at 0.01 µM (RXF 393) [%] | growth at 1 µM (SW-620 [4]) [%] | CC50 (SR) [µM] | growth at 100 µM [5] [%] | TGI (SW-620 [6]) [µM] | CC50 (SW-620 [6]) [µM] | growth at 0.1 µM (RPMI-8226) [%] | growth at 0.1 µM (NCI-H226) [%] | growth at 0.01 µM (COLO 205) [%] | TGI (A549) [µM] | CC50 (A549) [µM] | growth at 1 µM (MDA-MB-231) [%] | growth at 0.01 µM (K562) [%] | TGI (TK-10) [µM] | also measured |
| --- | --- | --- | --- | --- | --- | --- | --- | --- | --- | --- | --- | --- | --- | --- | --- | --- | --- | --- | --- | --- | --- |
| O=S(=O)(Nc1ccc(Cl)cc1)c1ccc2nc(-c3ccccc3)c(-c3ccccc3)nc2c1 | 94 | 99 | > 100 | 102 | > 100 | > 100 | 97 | 88 | > 100 | 59 | > 100 | > 100 | 101 | 99 | 101 | > 100 | > 100 | 83 | 98 | > 100 | TGI [2]: > 100 µM; CC50 (TK-10): > 100 µM; GI50 (T47D): 1.62 µM; CC50 (T47D): > 100 µM; growth at 100 µM (MCF7): 76%; growth at 10 µM (SK-MEL-28): 21%; growth at 1 µM (ACHN): 96%; growth at 1 µM (HOP-92): 78%; growth at 0.01 µM (Malme-3M): 106%; TGI (SNB-19): > 100 µM; CC50 (SNB-19): > 100 µM; growth at 0.01 µM (MOLT-4 [7]): 97% |
| O=S(=O)(Nc1ccccn1)c1ccc2nc(-c3ccccc3)c(-c3ccccc3)nc2c1 | 95 | 97 | > 100 | 102 | > 100 | > 100 | 105 | 87 | > 100 | 46 | > 100 | > 100 | 104 | 95 | 98 | > 100 | > 100 | 89 | 105 | > 100 | GI50 (OVCAR-8): 2.6 µM; GI50 (SR): 1.4 µM; CC50 (TK-10): > 100 µM; GI50 (T47D): 1.12 µM; TGI (T47D): 5.14 µM; CC50 (T47D): > 100 µM; growth at 100 µM (MCF7): 40%; growth at 10 µM (SK-MEL-28): 19%; growth at 1 µM (ACHN): 94%; growth at 1 µM (HOP-92): 77%; growth at 0.01 µM (Malme-3M): 97%; TGI (SNB-19): > 100 µM; CC50 (SNB-19): > 100 µM; growth at 0.01 µM (MOLT-4 [7]): 96% |
